Activity calls are given as the source filed them. The rule behind the calls is not given here.
Columns and labels:
[1] = target: T1, Nuclear receptor subfamily 1 group I member 2 (Homo sapiens, UniProt O75469); assay: Activation of human PXR expressed in human HepG2 cells co-expressing CYP3A4 assessed as CYP3A4 activation at 10 uM by luciferase reporter gene assay relative to rifampicin; assay type: ADME, cell-based; settings: hepg2, 10 µM
T1 sequence (O75469 whole entry): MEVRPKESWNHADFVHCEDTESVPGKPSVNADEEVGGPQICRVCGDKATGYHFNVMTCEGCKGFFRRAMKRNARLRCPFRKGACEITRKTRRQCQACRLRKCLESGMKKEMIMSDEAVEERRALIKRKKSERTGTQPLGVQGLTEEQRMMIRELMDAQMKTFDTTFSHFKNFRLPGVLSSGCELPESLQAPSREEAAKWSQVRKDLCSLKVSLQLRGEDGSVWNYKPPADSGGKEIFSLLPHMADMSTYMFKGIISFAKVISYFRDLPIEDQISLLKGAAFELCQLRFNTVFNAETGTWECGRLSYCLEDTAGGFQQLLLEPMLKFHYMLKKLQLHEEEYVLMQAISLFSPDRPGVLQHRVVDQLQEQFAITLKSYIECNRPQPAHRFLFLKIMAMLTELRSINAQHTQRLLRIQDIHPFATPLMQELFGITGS
How it was run: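 Single-concentration PXR reporter gene screen, compound at 10 μM; activation expressed as a percentage of the response to rifampicin, also at 10 μM.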

[2] = Lipophilicity, log D of the compound at pH 7.4; assay type: physicochemical; settings: buffer
[3] = target: T2, Sphingosine 1-phosphate receptor 1 (Homo sapiens, UniProt P21453); assay: Antagonist activity against human S1P1 receptor expressed in human U2OS cells co-expressing GFP assessed as inhibition of S1P-induced receptor translocation; assay type: cell-based
How it was run: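 Cellular S1P1 translocation (internalization) assay with antagonist; EC50 reported as mean of at least three separate determinations ± standard deviation.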

Cytochrome P450 3A4 [4] = target: T3, Cytochrome P450 3A4 (Homo sapiens, UniProt P08684); assay: Induction of CYP3A4 activation in human hepatocytes at 10 uM incubated for 48 hrs using testosterone substrate relative to rifampicin; assay type: ADME, cell-based, Hepatocyte
How it was run: (§1)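 Human hepatocyte CYP3A induction, testosterone probe with 6-β-hydroxytestosterone as marker; activity expressed as % of the rifampicin response; hepatocytes from two donors tested.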

Cytochrome P450 3A5 [5] = target: T4, Cytochrome P450 3A5 (Homo sapiens, UniProt P20815); assay: Induction of CYP3A5 activation in human hepatocytes at 10 uM incubated for 48 hrs using testosterone substrate relative to rifampicin; assay type: ADME, cell-based, Hepatocyte; how it was run: as §1
[6] = target: Sphingosine 1-phosphate receptor 3 (Homo sapiens) (UniProt Q99500); assay: Antagonist activity against S1P3 receptor (unknown origin)
[7] = Intrinsic clearance in human liver microsomes pre-incubated at 37 degC for 5 mins before NADPH addition by LCMS/MS method; assay type: ADME; settings: read-out: CLH
Cytochrome P450 2C19 = Cytochrome P450 2C19 (Homo sapiens, UniProt P33261); assay: Inhibition of CYP2C19 in human liver microsomes incubated for 5 mins in presence of NADPH and specific substrates by LC/MS/MS method; assay type: ADME
[8] = target: Sphingosine 1-phosphate receptor 1 (Mus musculus) (UniProt O08530); assay: Antagonist activity against mouse S1P1 receptor expressed in human U2OS cells co-expressing GFP assessed as inhibition of S1P-induced receptor translocation; assay type: cell-based
[9] = Oral bioavailability in Han Wistar rat at 5 to 10 mg/kg by LC-MS/MS method; assay type: ADME, organism-based; settings: in vivo
[10] = target: T2, Sphingosine 1-phosphate receptor 1; assay: Antagonist activity against S1P1 receptor (unknown origin) expressed in human U2OS cells co-expressing GFP assessed as right-ward shift of S1P-induced response; assay type: cell-based
How it was run: (§2)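 S1P concentration-response curves for receptor internalization run at a series of fixed antagonist concentrations, giving both curve shift and maximal internalization.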

[11] = target: T2, Sphingosine 1-phosphate receptor 1; assay: Antagonist activity against S1P1 receptor (unknown origin) expressed in human U2OS cells co-expressing GFP assessed as reduction in maximal amount of S1P-induced receptor translocation; assay type: cell-based; how it was run: as §2
[12] = Clearance in Han Wistar rat at 2 to 4 mg/kg, iv by LC-MS/MS method; assay type: ADME, organism-based; settings: in vivo
Cytochrome P450 2B6 = target: T5, Cytochrome P450 2B6 (Homo sapiens, UniProt P20813); assay: Induction of CYP2B6 activation in human hepatocytes at 0.2 to 20 uM incubated for 48 hrs using bupropion substrate; assay type: ADME, cell-based, Hepatocyte
T5 sequence (P20813 whole entry): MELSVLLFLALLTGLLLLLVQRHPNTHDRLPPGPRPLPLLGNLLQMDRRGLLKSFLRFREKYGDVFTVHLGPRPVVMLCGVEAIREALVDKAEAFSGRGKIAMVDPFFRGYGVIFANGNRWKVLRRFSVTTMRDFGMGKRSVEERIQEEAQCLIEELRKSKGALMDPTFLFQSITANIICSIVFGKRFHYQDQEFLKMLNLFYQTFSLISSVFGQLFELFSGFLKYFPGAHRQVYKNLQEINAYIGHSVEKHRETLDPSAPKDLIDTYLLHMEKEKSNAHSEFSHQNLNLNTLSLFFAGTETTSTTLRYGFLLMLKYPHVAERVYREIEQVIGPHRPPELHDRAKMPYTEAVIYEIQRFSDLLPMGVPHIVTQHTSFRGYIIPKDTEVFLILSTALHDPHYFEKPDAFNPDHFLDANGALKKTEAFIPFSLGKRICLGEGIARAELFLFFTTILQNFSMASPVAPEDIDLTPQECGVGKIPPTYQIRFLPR
How it was run: (§3)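 Primary human hepatocytes seeded on collagen and cultured in collagen-Matrigel sandwich. On day 3 they are treated for 48 h with DMSO, test compound at varying concentrations, or reference inducer (3-methylcholanthrene for CYP1A2, phenobarbital for CYP2B6, rifampicin for CYP3A4/5). Probe substrates are then added (phenacetin, bupropion, testosterone) and marker metabolites quantified (acetaminophen, hydroxybupropion, 6-β-hydroxytestosterone).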

Cytochrome P450 3A5 [13] = target: T4, Cytochrome P450 3A5; assay: Induction of CYP3A5 activation in human hepatocytes at 2 uM incubated for 48 hrs using testosterone substrate; assay type: ADME, cell-based, Hepatocyte; how it was run: as §3
Cytochrome P450 1A2 = target: T6, Cytochrome P450 1A2 (Homo sapiens, UniProt P05177); assay: Induction of CYP1A2 activation in human hepatocytes at 0.2 to 20 uM incubated for 48 hrs using phenacetin substrate; assay type: ADME, cell-based, Hepatocyte; how it was run: as §3
T6 sequence (P05177 whole entry): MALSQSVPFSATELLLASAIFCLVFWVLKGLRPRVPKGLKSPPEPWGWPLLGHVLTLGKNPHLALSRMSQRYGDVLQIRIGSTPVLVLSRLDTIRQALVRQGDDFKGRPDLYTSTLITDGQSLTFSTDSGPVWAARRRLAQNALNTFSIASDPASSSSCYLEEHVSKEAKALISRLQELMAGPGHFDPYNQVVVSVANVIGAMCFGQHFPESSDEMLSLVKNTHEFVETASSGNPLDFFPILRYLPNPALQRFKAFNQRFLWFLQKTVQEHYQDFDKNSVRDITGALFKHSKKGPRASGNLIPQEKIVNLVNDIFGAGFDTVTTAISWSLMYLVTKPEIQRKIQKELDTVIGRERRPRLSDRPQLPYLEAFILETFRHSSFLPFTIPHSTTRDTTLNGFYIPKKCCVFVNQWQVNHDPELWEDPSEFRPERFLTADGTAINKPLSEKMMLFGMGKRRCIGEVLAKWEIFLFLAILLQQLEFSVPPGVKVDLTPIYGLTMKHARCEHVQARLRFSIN

Cytochrome P450 3A4 [14] = target: T3, Cytochrome P450 3A4; assay: Induction of CYP3A4 activation in human hepatocytes at 0.2 to 20 uM incubated for 48 hrs using testosterone substrate; assay type: ADME, cell-based, Hepatocyte; how it was run: as §3
Cytochrome P450 3A5 [15] = target: T4, Cytochrome P450 3A5; assay: Induction of CYP3A5 activation in human hepatocytes at 0.2 to 20 uM incubated for 48 hrs using testosterone substrate; assay type: ADME, cell-based, Hepatocyte; how it was run: as §3
Cytochrome P450 2D6 = Cytochrome P450 2D6 (Homo sapiens, UniProt P10635); assay: Inhibition of CYP2D6 in human liver microsomes incubated for 5 mins in presence of NADPH and specific substrates by LC/MS/MS method; assay type: ADME
Cytochrome P450 3A4 [16] = target: T3, Cytochrome P450 3A4; assay: Inhibition of CYP3A4 in human liver microsomes incubated for 5 mins in presence of NADPH and specific substrates by LC/MS/MS method; assay type: ADME
Cytochrome P450 3A5 [17] = target: T4, Cytochrome P450 3A5; assay: Inhibition of CYP3A5 in human liver microsomes incubated for 5 mins in presence of NADPH and specific substrates by LC/MS/MS method; assay type: ADME

T2 sequence (P21453 whole entry): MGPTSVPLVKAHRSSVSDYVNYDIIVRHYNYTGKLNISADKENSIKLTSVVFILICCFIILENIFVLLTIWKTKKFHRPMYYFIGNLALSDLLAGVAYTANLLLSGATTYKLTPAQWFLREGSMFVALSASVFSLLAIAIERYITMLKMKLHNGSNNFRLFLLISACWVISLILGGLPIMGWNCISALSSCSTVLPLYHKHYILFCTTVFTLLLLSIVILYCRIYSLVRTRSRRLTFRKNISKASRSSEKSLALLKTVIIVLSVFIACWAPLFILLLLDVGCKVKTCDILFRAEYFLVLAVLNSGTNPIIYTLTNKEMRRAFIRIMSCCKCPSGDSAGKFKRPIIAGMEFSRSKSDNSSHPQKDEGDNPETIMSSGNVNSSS
T3 sequence (P08684 whole entry): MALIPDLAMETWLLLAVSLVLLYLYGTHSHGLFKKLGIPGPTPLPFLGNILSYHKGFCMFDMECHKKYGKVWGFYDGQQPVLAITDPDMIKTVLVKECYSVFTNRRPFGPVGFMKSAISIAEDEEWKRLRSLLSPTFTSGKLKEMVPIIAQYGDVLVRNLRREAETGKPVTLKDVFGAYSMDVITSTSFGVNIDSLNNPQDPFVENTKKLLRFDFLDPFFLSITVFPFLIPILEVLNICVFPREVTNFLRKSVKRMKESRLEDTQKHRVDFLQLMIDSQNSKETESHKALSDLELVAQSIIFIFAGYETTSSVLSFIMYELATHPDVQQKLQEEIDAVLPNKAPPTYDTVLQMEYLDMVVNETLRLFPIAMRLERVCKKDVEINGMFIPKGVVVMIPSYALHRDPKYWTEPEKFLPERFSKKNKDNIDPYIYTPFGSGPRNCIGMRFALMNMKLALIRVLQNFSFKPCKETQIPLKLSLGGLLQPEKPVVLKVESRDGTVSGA
T4 sequence (P20815 whole entry): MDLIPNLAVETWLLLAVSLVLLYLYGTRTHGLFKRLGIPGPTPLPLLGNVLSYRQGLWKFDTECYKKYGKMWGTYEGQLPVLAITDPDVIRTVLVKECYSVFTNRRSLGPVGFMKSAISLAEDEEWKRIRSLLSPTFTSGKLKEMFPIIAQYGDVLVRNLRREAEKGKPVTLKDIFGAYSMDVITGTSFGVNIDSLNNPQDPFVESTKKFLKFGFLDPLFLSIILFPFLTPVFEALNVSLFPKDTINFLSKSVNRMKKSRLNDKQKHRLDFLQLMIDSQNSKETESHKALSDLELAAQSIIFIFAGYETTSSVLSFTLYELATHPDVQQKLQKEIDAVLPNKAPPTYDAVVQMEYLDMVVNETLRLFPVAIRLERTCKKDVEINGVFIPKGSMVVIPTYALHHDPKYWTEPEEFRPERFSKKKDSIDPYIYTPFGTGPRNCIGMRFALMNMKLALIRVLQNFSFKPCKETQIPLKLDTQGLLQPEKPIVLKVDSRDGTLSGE
Cytochrome P450 2C19, sequence (P33261 whole entry): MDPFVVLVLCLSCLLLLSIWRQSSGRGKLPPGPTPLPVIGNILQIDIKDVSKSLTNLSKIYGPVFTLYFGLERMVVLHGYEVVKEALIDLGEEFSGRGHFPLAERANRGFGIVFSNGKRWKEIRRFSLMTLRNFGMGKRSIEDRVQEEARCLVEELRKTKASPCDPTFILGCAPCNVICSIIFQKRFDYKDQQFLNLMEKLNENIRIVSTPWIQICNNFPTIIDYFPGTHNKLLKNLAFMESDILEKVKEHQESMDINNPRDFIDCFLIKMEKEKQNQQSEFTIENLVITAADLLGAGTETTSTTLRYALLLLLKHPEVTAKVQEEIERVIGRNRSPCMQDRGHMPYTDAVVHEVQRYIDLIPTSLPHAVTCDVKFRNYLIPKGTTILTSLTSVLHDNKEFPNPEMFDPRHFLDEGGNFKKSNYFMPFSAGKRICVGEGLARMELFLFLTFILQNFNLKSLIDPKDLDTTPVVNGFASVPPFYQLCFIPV
Sphingosine 1-phosphate receptor 1 (Mus musculus), sequence (O08530 whole entry): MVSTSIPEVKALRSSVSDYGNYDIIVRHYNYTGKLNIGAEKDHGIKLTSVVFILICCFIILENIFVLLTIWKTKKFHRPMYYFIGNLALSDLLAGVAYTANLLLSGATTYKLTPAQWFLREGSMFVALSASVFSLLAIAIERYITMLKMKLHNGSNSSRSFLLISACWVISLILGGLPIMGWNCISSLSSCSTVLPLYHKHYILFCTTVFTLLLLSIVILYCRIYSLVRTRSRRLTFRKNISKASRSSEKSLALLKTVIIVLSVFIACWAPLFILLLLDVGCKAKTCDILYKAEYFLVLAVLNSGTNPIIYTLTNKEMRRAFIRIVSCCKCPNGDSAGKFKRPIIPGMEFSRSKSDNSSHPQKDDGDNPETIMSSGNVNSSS
Sphingosine 1-phosphate receptor 3 (Homo sapiens), sequence (Q99500 whole entry): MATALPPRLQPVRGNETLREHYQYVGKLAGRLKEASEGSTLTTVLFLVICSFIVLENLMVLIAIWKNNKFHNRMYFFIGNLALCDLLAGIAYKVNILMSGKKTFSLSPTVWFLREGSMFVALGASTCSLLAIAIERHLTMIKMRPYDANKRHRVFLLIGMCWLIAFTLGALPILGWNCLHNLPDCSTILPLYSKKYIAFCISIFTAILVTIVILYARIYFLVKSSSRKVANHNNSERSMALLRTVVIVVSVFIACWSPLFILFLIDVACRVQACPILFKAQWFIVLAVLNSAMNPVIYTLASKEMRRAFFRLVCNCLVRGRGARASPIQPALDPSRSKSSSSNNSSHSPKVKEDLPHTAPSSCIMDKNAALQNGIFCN
Cytochrome P450 2D6, sequence (P10635 whole entry): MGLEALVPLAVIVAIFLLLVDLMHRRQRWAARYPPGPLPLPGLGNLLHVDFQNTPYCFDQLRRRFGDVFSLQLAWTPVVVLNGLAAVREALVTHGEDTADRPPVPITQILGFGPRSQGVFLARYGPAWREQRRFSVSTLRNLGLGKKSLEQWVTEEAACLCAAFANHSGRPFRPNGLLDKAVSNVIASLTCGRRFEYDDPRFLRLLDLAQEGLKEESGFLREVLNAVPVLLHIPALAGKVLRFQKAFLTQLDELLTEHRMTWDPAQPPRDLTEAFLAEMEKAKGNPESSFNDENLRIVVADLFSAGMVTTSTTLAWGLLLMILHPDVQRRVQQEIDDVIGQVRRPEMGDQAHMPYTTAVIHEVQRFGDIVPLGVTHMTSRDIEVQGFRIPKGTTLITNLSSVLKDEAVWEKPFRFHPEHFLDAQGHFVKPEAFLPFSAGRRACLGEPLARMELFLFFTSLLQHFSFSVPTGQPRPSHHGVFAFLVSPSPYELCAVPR

SMILES	Activity [1] [%]	EC50 [3] [nM]	Activity (Cytochrome P450 3A4 [4]) [%]	Activity (Cytochrome P450 3A5 [5]) [%]	microsomal CLint [7] [µL/min/mg]	also measured
CCn1c([C@@H](C)NS(=O)(=O)c2ccc(C#N)nc2)nc2cnc(OC)cc21	11	28	< 40	< 40		logD [2]: 1
CCc1nnc([C@@H](C)NS(=O)(=O)c2ccc(Cl)cc2)n1CC						inhibition [6]: inactive
CCn1c([C@@H](C)NS(=O)(=O)c2ccncc2)nc2ccc(C(F)(F)F)cc21		26			45	IC50 (Cytochrome P450 2C19): 40 nM
CCn1c([C@@H](C)NS(=O)(=O)c2ccc(Cl)cc2)nc2ccccc21		50			> 100	bioavailability [9]: 5%; inhibition [10]: Active; inhibition [11]: Active
CCn1c([C@@H](C)NS(=O)(=O)c2ccc(C#N)cc2)nc2cnccc21	14	34	< 40	< 40		
CCn1c(C(C)NS(=O)(=O)c2ccc(Cl)cc2)nc2cnccc21 (stereo not given)		210			35	IC50 (Cytochrome P450 2D6): 230 nM; IC50 (Cytochrome P450 2C19): 910 nM
CCn1c([C@@H](C)NS(=O)(=O)c2cccnc2)nc2ccc(C(F)(F)F)cc21		30			> 100	IC50 (Cytochrome P450 3A4 [16]): 830 nM; IC50 (Cytochrome P450 3A5 [17]): 830 nM
CCn1c(C(C)NS(=O)(=O)c2ccc(Cl)cc2)nc2ccncc21 (stereo not given)		1170			93	
CCn1c([C@@H](C)NS(=O)(=O)c2ccc(CC(C)C)cc2)nc2ccc(C(F)(F)F)cc21		1800			> 100	
CCn1c([C@@H](C)NS(=O)(=O)c2cn(C)nc2C)nc2ccc(C(F)(F)F)cc21		1000			28	

More lines, main results first:

Activity [1] [%]	EC50 [3] [nM]	Activity (Cytochrome P450 3A4 [4]) [%]	Activity (Cytochrome P450 3A5 [5]) [%]	microsomal CLint [7] [µL/min/mg]	SMILES	also measured
18	9	< 40	< 40		CCn1c([C@@H](C)NS(=O)(=O)c2ccc(C#N)cc2)nc2cnc(OC)cc21	logD [2]: 1.4
27	6	< 40	< 40		CCn1c([C@@H](C)NS(=O)(=O)c2ccc(C#N)cc2)nc2cnc(C3CC3)cc21	logD [2]: 1.9
	7			26	CCn1c([C@@H](C)NS(=O)(=O)c2ccc(F)cc2)nc2ccc(C(F)(F)F)cc21	inhibition [8]: Active
32	3	< 40	< 40		CCn1c([C@@H](C)NS(=O)(=O)c2ccc(C#N)cc2)nc2cnc(C(F)(F)F)cc21	logD [2]: 1.6
	5			> 100	CCn1c([C@@H](C)NS(=O)(=O)c2ccc(Cl)cc2)nc2ccc(C(F)(F)F)cc21	clearance [12]: 33 mL/min/kg; bioavailability [9]: 43%; Activity (Cytochrome P450 2B6): Not Active; Activity (Cytochrome P450 3A5 [13]): Active; Activity (Cytochrome P450 1A2): Not Active; Activity (Cytochrome P450 3A4 [14]): Dose-dependent effect; inhibition [8]: Active; Activity (Cytochrome P450 3A5 [15]): Dose-dependent effect
